Published values pooled from the literature.
AMY2: Pancreatic alpha-amylase (AMY2, Sus scrofa, UniProt P00690)
D14: D14 (Arabidopsis thaliana, UniProt Q9SQR3)
EIF2AK3: Eukaryotic translation initiation factor 2-alpha kinase 3 (EIF2AK3, Homo sapiens, UniProt Q9NZJ5)

Structure (SMILES)	target	assay	setting	measurement	result
O=c1cc(-c2ccccc2)oc2cc(O)cc(O)c12	AMY2	enzyme activity, inhibitor	50 µM, 30 min	inhibition	22.3%
Cc1cc(F)cc2c(CCC(=O)N[C@@H]3C(=O)NC[C@H]3O)c(-c3ccc(F)cc3)[nH]c12	Muscarinic acetylcholine receptor M2 (CHRM2, Homo sapiens, UniProt P08172)	cell-free assay	10 µM	inhibition	-4%
CC1=C(/C=C/C(C)=C/C=O)C(C)(C)CCC1	D14	thermal stability, DSF	50 µM	ΔTm	-3.82 °C
Cc1cc(O)c(-c2ccc([C@@H](C)CN(C)C)cc2)c2c1[nH]c(=O)c1sccc12	EIF2AK3	enzyme activity, inhibitor	0.1 µM	inhibition	-7.06%
O=c1c(O)c(-c2ccc(O)c(O)c2)oc2c(Br)c(O)c(Br)c(O)c12	AMY2	enzyme activity, inhibitor	50 µM, 30 min	inhibition	70.2%
CC(=O)/C=C/C=C(C)/C=C/C1=C(C)CCCC1(C)C	D14	thermal stability, DSF	50 µM	ΔTm	1.3 °C
COc1ccc([C@@H]2CC(=O)c3c(O)cc(O)cc3O2)cc1O	AMY2	enzyme activity, inhibitor	50 µM, 30 min	inhibition	30.3%
CC1=CC(O/C=C2/C(=O)OC3c4ccccc4CC23)OC1=O (racemic)	D14	thermal stability	50 µM	ΔTm	-7.73 °C
Cc1cc(S(=O)(=O)N[C@H]2CC[C@H](CN3CCN(c4ccc(C5CCC(=O)NC5=O)cc4F)CC3)CC2)ccc1Nc1ncc(C(F)(F)F)c(N2CCC[C@](C)(O)C2)n1 (stereo partly drawn)	Cyclin-dependent kinase 4, with cyclin D1 (CDK4, Homo sapiens, UniProt P11802)	binding, competition with immobilised ligand	1 µM	remaining binding	75%
C#Cc1cc(-c2cc(Nc3nc(N[C@@H](C)c4ccc(F)cn4)ncc3Cl)n[nH]2)ccc1C=O	EIF2AK3	enzyme activity, inhibitor	0.2 µM	inhibition	16.5%
C1=C/COCc2cc(ccc2OCCN2CCCC2)Nc2nccc(n2)-c2cccc(c2)COC/1	Serine/threonine-protein kinase Nek7 (NEK7, Homo sapiens, UniProt Q8TDX7)	binding	0.1 µM	remaining binding	40%
CCCCC(=O)Nc1ccc(-c2ccc3ncn(CCC)c(=O)c3c2)cn1	Serine/threonine-protein kinase 24 (STK24, Homo sapiens, UniProt Q9Y6E0)	binding, competition with immobilised ligand	0.5 µM	remaining binding	97%
COc1cc(O)c2c(c1)O[C@H](c1ccccc1)CC2=O	AMY2	enzyme activity, inhibitor	50 µM, 30 min	inhibition	12.7%
CC(=O)/C=C/C=C(C)/C=C/C1=C(C)CC(O)CC1(C)C (stereo in doubt)	D14	thermal stability	20 µM	ΔTm	4.65 °C
O=c1cc(-c2ccc(O)c(O)c2)oc2c(Br)c(O)c(Br)c(O)c12	AMY2	enzyme activity, inhibitor	50 µM, 30 min	inhibition	99.8%
COc1ccc2oc(-c3ccc4nc(N)oc4c3)c/c(=N\c3ccccc3NC(=O)CCN)c2c1	Receptor-interacting serine/threonine-protein kinase 1 (RIPK1, Homo sapiens, UniProt Q13546)	binding	1 µM	remaining binding	110%
CC1=C(/C=C/C(C)=C/C=O)C(C)(C)C[C@H](O)C1	D14	thermal stability, DSF	1 µM	ΔTm	0.28 °C
O=C1C[C@@H](c2ccc(O)cc2)Oc2cc(O)cc(O)c21	AMY2	enzyme activity, inhibitor	50 µM	inhibition	33.3%
